For four compounds, Activity and inhibition results are on record in ChEMBL document CHEMBL2331462, “Antiallodynic and analgesic effects of maslinic acid, a pentacyclic triterpenoid from Olea europaea” (J Nat Prod, 2013).

Series [1] concerns Mus musculus. In words: Antinociceptive activity in CD-1 mouse assessed as reduction of formalin-induced inflammatory pain at 100 mg/kg, sc administered 15 mins challenge measured after 10 to 50 mins. The series is classed as functional, organism-based. On the set-up: dose 100 mg/kg.
Series [2] concerns Mus musculus. In words: Analgesic activity in CD-1 mouse assessed as inhibition of acetic acid-induced writhing response at 100 mg/kg, sc measured after 30 mins. The series is classed as functional, organism-based. On the set-up: dose 100 mg/kg. The essentials:
(§1)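 Female CD-1 mice (25−30 g), dosed sc interscapularly in 2% Tween 80 in water (5 mL/kg), 30 min before ip 0.6% acetic acid (10 mL/kg). Writhes (torso stretches with back arching and leg extension) counted cumulatively over 30 min. Mean ± SEM of 8−12 mice per group versus vehicle, one-way ANOVA with Bonferroni.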

Series [3] has as its system Mus musculus. In words: Antiallodynic activity against capsaicin-induced secondary mechanical pain in CD-1 mouse assessed as paw withdrawal-latency at 100 mg/kg, sc measured after 30 mins post compound administration. The series is classed as functional, organism-based. On the set-up: dose 100 mg/kg. The essentials: (§2)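 Female CD-1 mice, sc dosing in 2% Tween 80 (5 mL/kg) 30 min before testing. Capsaicin (1 μg in 20 μL 1% DMSO) given ipl; 15 min later a 0.5 g force was applied with an electronic von Frey device ≥5 mm from the injection site toward the toes. Paw withdrawal latency recorded over three trials at 30 s intervals, 50 s cutoff. 8−12 mice per group, two-way ANOVA with Bonferroni.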

Series [4] relates to Mus musculus. Briefly: Antinociceptive activity in CD-1 mouse assessed as reduction of formalin-induced inflammatory pain at 100 mg/kg, sc administered 15 mins challenge measured up to 5 mins. On the set-up: dose 100 mg/kg. The format is functional, organism-based.
The test system of series [5] is Mus musculus. Briefly: Neurotoxicity in CD-1 mouse assessed as impairment in motor coordination at 8 mg/kg, sc measured up to 3 hrs by rotarod test. The format is toxicity, organism-based. Further details: dose 8 mg/kg, route subcutaneous. The note with it: in vivo. In outline:
(§3)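 Female CD-1 mice trained three times on an accelerating rotarod (4 to 40 rpm over 5 min) 24 h before testing. Sc dosing in 2% Tween 80; latency to fall (300 s cutoff) recorded just before and 30, 60, 120 and 180 min after injection. 8−12 mice per group, two-way repeated-measures ANOVA with Bonferroni.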
Background: Falling from the rotarod earlier than controls is read as motor impairment.

Series [6] deals with Mus musculus. In words: Analgesic activity in CD-1 mouse assessed as inhibition of acetic acid-induced writhing response at 64 to 256 mg/kg, sc measured after 30 mins. The series is classed as functional, organism-based. The essentials:
as §1

Series [7] relates to Mus musculus. In words: Antinociceptive activity in CD-1 mouse assessed as reduction of formalin-induced inflammatory pain at 1 % administered topically 15 mins challenge measured up to 5 mins. The series is classed as functional, organism-based. In outline:
(§4)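 Female CD-1 mice, unanesthetized and restrained. 0.1 g of a 1% compound-enriched Carbopol gel (1% Carbopol, 2% triethanolamine, 5% propylene glycol) or vehicle gel was spread on the plantar hindpaw, ipsilateral or contralateral, 15 min before intraplantar formalin (20 μL, 5%). Licking/biting time scored for phase 1 (0−5 min) and phase 2 (10−50 min). 8−12 mice per group.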

In series [8] the test system is Mus musculus. In words: Neurotoxicity in CD-1 mouse assessed as impairment in motor coordination at 512 mg/kg, sc measured up to 3 hrs by rotarod test. The series is classed as toxicity, organism-based. Further details: dose 512 mg/kg, route subcutaneous. The following applies: in vivo. In outline:
as §3

Series [9] has as its system Mus musculus. In words: Antinociceptive activity in CD-1 mouse assessed as reduction of formalin-induced inflammatory pain at 1 % administered topically 15 mins challenge measured after 10 to 50 mins. The series is classed as functional, organism-based. The essentials:
as §4

Series [10] concerns Mus musculus. In words: Antiallodynic activity against capsaicin-induced secondary mechanical pain in sc dosed CD-1 mouse assessed as paw withdrawal-latency measured after 30 mins post compound administration. The series is classed as functional, organism-based. In outline:
as §2

In series [11] the test system is Mus musculus. Briefly: Antiallodynic activity against capsaicin-induced secondary mechanical pain in CD-1 mouse assessed as paw withdrawal-latency at 64 mg/kg, sc measured after 30 mins post compound administration. The series is classed as functional, organism-based. On the set-up: dose 64 mg/kg. The essentials:
as §2

For series [12], the system named is Mus musculus. Briefly: Neurotoxicity in CD-1 mouse assessed as impairment in motor coordination at 64 mg/kg, sc measured up to 3 hrs by rotarod test. Further details: dose 64 mg/kg, route subcutaneous. The series is classed as toxicity, organism-based. The following applies: in vivo. In outline: as §3

Calls of active or inactive are those of the source.

For `CC(C)Cc1ccc(C(C)C(=O)O)cc1` (configuration not stated), in the series on Mus musculus [1], the outcome was Active. For the same compound, in the series on Mus musculus [2], the inhibition entry is “Active”. In addition, the result with Mus musculus [3] and with Mus musculus [4] was inactive.

As to `NCC(CC(=O)O)c1ccc(Cl)cc1` (configuration not stated) [BACLOFEN], in the series on Mus musculus [5], the Activity entry was “Toxic”.

Turning to `CC1(C)CC[C@]2(C(=O)O)CC[C@]3(C)C(=CC[C@@H]4[C@@]5(C)C[C@@H](O)[C@H](O)C(C)(C)[C@@H]5CC[C@]43C)[C@@H]2C1` [MASLINIC ACID], in the series on Mus musculus [6], the inhibition entry is “Active”. Moreover, in the series with Mus musculus [7], the result was inactive. Besides, the Activity result in the series on Mus musculus [8] is “Non-toxic”; with Mus musculus [10], “Dose-dependent effect”. Besides, the result in the series on Mus musculus [9] was Active.

`CC(C)C[C@H](CN)CC(=O)O` [PREGABALIN]: the outcome with Mus musculus [11] was Active. Moreover, the Activity result with Mus musculus [12] is “Toxic”.
